CHRM4 antagonist: blocks acetylcholine activation of human M4 receptor; inhibition, % at 3 µM; AID 624125; 360,000 compounds, 0.73% hits; CHO-hM4 cells, ACh EC80, Fluo-8 calcium fluorescence;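 active means inhibition above its plate's cutoff, the mean inhibition of sample wells plus 3 SD, cut at about 27% in these data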;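 further: 0% = acetylcholine EC80 with DMSO and 100% = DMSO without agonist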
CHRM5 PAM: CHRM5 positive allosteric modulation | P08912 | CHO-K1 hM5, Fluo-8 calcium, ACh EC20 PAM; 0% = ACh EC20, 100% = ACh EC100 | activation, % at 3 µM | 360,000 compounds, 0.3% hits;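 active means activation above the run cutoff, the mean activation of all test compounds plus 3 SD, cut at about 18% in these data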
Target sequence (P08912 whole entry, looked up): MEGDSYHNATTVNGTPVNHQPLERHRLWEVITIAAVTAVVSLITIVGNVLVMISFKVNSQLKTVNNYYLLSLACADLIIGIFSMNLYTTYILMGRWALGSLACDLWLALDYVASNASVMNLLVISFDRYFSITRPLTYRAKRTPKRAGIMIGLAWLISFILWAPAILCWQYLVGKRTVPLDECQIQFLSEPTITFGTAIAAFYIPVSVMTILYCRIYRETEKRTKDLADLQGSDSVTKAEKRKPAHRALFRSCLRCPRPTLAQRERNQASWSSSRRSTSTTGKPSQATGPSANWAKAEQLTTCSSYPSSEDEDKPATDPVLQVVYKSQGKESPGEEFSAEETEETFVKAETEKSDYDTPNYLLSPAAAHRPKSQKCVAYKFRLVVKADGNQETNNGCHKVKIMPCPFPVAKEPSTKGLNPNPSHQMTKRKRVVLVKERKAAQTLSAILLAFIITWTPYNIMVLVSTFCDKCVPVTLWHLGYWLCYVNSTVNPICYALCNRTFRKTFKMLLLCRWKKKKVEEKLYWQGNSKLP
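system = human M5 receptor in CHO-K1 cells | reagent = EC20 acetylcholine as agonist stimulus | compound dosing = single-point, 3 µM nominal | incubation = Fluo-8 loading 80 min at 37 °C plus 30 min room temperature | detection = Fluo-8 calcium dye fluorescence, kinetic read | benchmarks = low control EC20 acetylcholine (0%), high control EC100 acetylcholine (100%)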
M5 antag: blocks acetylcholine activation of human M5 receptor; P08912; CHO-hM5 cells, Fluo-8 calcium fluorescence, ACh EC80; inhibition, % at 3 µM; 360,000 compounds, 0.59% hits; AID 624040;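 active means inhibition above a per-plate cutoff, the mean of that plate's test compounds plus 3 SD, cut at about 27% in these data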;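 further: 0% = acetylcholine EC80 with DMSO and 100% = DMSO without agonist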
M4 PAM: positive allosteric modulators of human muscarinic M4 receptor; P08173; CHO-K1 hM4/Gqi5, Fluo-8 calcium fluorescence, ACh EC20; 0% = ACh EC20, 100% = maximal ACh; activation, % at 3 µM; 360,000 compounds, 0.4% hits; AID 624126;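 active means activation above its plate's cutoff, the mean activation of sample wells plus 3 SD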
M5 ag: CHRM5 agonism in calcium assay; activation, % at 3 µM; CHO-K1 hM5 cells, Fluo-8 calcium fluorescence; 0% DMSO wells, 100% maximal acetylcholine response; 360,000 compounds, 0.19% hits; P08912;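 active means activation above the run's mean over test compounds plus 3 SD, cut at about 23% in these data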;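 further: signal is peak over basal fluorescence ratio across the kinetic read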
M4 ag: agonists of human muscarinic M4 receptor (CHRM4); AID 624127; CHO-K1 hM4/Gqi5, Fluo-8 calcium fluorescence; vehicle 0%, full acetylcholine response 100%; activation, % at 3 µM; 360,000 compounds, 0.14% hits; P08173;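 active means activation above the run mean over all test wells plus 3 SD, cut at about 32% in these data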;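 further: peak over basal fluorescence ratio per well then scaled between controls; 0% = DMSO wells and 100% = acetylcholine at EC100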
Active calls of the source: *. Sampled rows, rich in hits. Any-hit rate of the full collection: about 1.8%.

SMILES | CHRM4 antagonist | CHRM5 PAM | M5 antag | M4 PAM | M5 ag | M4 ag
CSc1ccc(C=NNc2ccc(S(=O)(=O)Nc3ccccc3C(=O)O)cc2[N+](=O)[O-])cc1 | 1 | 3 | 7 | 0 | 3 | 0
COc1ccc2c(n1)Sc1nc3ccccc3nc1N2 | 1 | -6 | 23 | -3 | 31* | 54*
CCN(C1CCCCC1)S(=O)(=O)c1ccc(S(=O)(=O)NCc2ccncc2)cc1 | 24 | -26 | 29* | -13 | 11 | 25
Cc1noc(C)c1C(=O)Nc1ccc(S(=O)(=O)N2CCCCC2)cc1 | 2 | -1 | 10 | 16* | -2 | 6
O=C(O)/C=C/c1cn(Cc2ccccc2Cl)nc1-c1ccccc1 | -12 | 20* | -4 | -3 | 0 | 2
O=C(CCN1C(=O)NC2(CCCC2)C1=O)Nc1ccc(-c2nc3ccccc3s2)cc1 | 27* | -41 | 26 | -13 | 3 | 28
CN1CCC(=C2c3ccccc3C(O)c3ccccc32)CC1 (stereo not drawn) | 96* | -19 | 99* | -20 | -7 | 2
CCN(CC)CCN(C(=O)c1ccc2c(c1)OCCO2)c1nc2cc(C)cc(C)c2s1 | -12 | -2 | 1 | 18* | -8 | 3
Cc1ccccc1-c1nc(CS(=O)CC(=O)NCc2ccccn2)c(C)o1 (stereo not drawn) | -6 | 2 | -1 | -2 | -2 | 1
Cc1ccc2nc3c(cc2c1)c(C)nn3-c1ccccc1 | -44 | -1 | 1 | 31* | -4 | 0
Cc1cc(C)cc(OCCNC(=O)c2ccc(Br)cc2)c1 | -16 | 3 | -2 | -6 | -8 | -2
COc1ccccc1N1CCN(C(=O)c2ccc3c(=O)n(Cc4ccc5c(c4)OCO5)c(=O)[nH]c3c2)CC1 | 3 | 4 | 7 | 4 | -2 | 0
COc1ccc(-c2csc(N(CCCN(C)C)C(=O)c3ccc(F)cc3)n2)cc1 | 35* | -11 | -1 | 50* | -16 | 16
CCCNC(=O)c1cccc(COCC(F)(F)F)c1 | 2 | 34* | -8 | 5 | -4 | 1
CCCC1CCC(c2ccc(OCC)cc2)=CC1=O (stereo not drawn) | -3 | 6 | 0 | 2 | -5 | 0
CC1CCC2(CC1)NC(=O)N(CC(=O)NCCc1ccc(F)cc1)C2=O (stereo not drawn) | -1 | 4 | -1 | 2 | 0 | 1
Cc1nc(S(=O)(=O)N2CCN(C3c4ccccc4-c4ccccc43)CC2)cn1C | -12 | 4 | -11 | -4 | -6 | 6
Cc1ccc(S(=O)(=O)N2C[C@]3(O)C[C@@H]4C(=O)N(c5ccccc5)C(=O)[C@@H]4C[C@]3(OC(=O)Nc3cccs3)C2)cc1 | -33 | 0 | -15 | 1 | -1 | 5
COc1ncccc1C(=O)Nc1c(-c2ccccc2)[nH][nH]c1=O | 39* | -6 | 11 | 1 | 1 | 3
O=C(c1cccs1)n1cc(C(=S)N2CCOCC2)c2ccccc21 | 7 | -3 | 3 | -5 | -3 | 1
Nc1ccc2c3c(cccc13)-c1ccccc1-2 | 31* | -31 | 63* | -6 | 205* | 31
C=C(Cl)COc1ccc2c(C)cc(=O)oc2c1 | 8 | 18* | -14 | 10 | -4 | -2
O=C(O)c1cccc(S(=O)(=O)NCCC(c2ccccc2)c2ccccc2)c1 | -26 | 12 | 0 | 23* | -7 | 1
COc1ccccc1Cc1c(-c2ccc(C#N)cc2)nc2c3ccccc3ccn12 | 0 | -5 | 0 | 3 | -3 | 1
NC(=O)N1N=C2/C(=C/c3ccccc3)CCCC2C1c1ccccc1 (stereo not drawn) | 3 | -5 | 8 | 14 | 0 | 5
SMILES | CHRM4 antagonist | CHRM5 PAM | M5 antag | M4 PAM | M5 ag | M4 ag
COc1ccc(C2=Nn3c(nnc3-c3ccccc3OC)SC2)cc1OCC1CC1 | 4 | -6 | -3 | 12 | -11 | 2
C1=C(c2ccc(-c3ccccc3)cc2)Nc2ncnn2C1c1ccco1 (stereo not drawn) | 27* | -34 | 16 | -17 | 53* | 62*
CCCOc1ccc(C(=O)NC(=S)NNC(=O)c2c(-c3ccccc3)noc2C)cc1 | 10 | -16 | 16 | -9 | 19 | 32*
Cc1ccc(C2NC(=S)NC3=C2C(=O)CCC3)cc1 (stereo not drawn) | -3 | 2 | 4 | 0 | -2 | 1
Cc1ccc(NS(=O)(=O)c2ccc(C(=O)N3CC(C)CC(C)C3)cc2)cc1 (stereo not drawn) | 35* | -15 | 31* | -19 | 56* | 107*
NC(=O)c1ccc(NC(=O)COC(=O)CC23CC4CC(CC(Br)(C4)C2)C3)cc1 | 1 | -5 | 4 | 7 | 5 | 0
COC(=O)C1(C(=O)OC)C[C@H](c2cccs2)N(Cc2ccccc2OC)[C@@H]1c1ccc(F)cc1 | 0 | -8 | -4 | -10 | -3 | 0
COc1cc(C(=O)NC2CC(C)(C)Cc3c2cnn3-c2ccccc2)cc(OC)c1OC (stereo not drawn) | -2 | 0 | 3 | 4 | -2 | -1
CN1CCN(NC(=O)C2CC2)CC1 | 33* | 5 | -2 | 24 | -6 | 2
O=C1C=C(c2ccc(Cl)nc2)C[C@@H](c2ccc3c(c2)OCO3)C1 | 0 | -1 | 11 | 14 | 3 | 1
Cn1nc(C(C)(C)C)cc1NC(=O)Nc1cc(Cl)cc(Cl)c1 | 4 | -24 | 34* | -2 | 5 | 16
O=CNC1c2ccccc2CCc2ccccc21 | 2 | 2 | 16 | 5 | 1 | 0
CN(CC(=O)N1CCN(C2CCCCC2)CC1)S(=O)(=O)c1cccc2nsnc12 | 29* | -2 | 2 | 1 | 0 | 2
Cc1nc(N/N=C/c2cccc([N+](=O)[O-])c2)cc(N2CCCCC2)n1 | -6 | -6 | 3 | 3 | 0 | 2
O=c1[nH]c(C2CCN(S(=O)(=O)c3ccc(S(=O)(=O)NC4CC4)cc3)CC2)nc2c1nnn2Cc1cccc(F)c1 | 45* | 0 | 7 | -20 | -4 | 0
O=C(NCCc1ccccn1)c1ccc(OC2CCN(Cc3ccccn3)CC2)cc1 | 1 | 2 | -2 | -1 | -4 | 1
CCOC(=O)c1ccc(NC(=O)CCNS(=O)(=O)c2cccs2)cc1 | -5 | -7 | 18 | -4 | -2 | 2
O=C(CN1CCCCC1)N1c2ccccc2CCc2ccccc21 | 77* | -18 | 49* | -22 | -6 | 1
CC(NC(=O)COC(=O)c1ccc([N+](=O)[O-])s1)c1ccccc1 (stereo not drawn) | -1 | 32* | 9 | 12 | 1 | 2
